Assay results published in ChEMBL document CHEMBL4699648, “Discovery of Potent and Brain-Penetrant GPR52 Agonist that Suppresses Psychostimulant Behavior” (J Med Chem, 2020).
The source made the active and inactive calls. The calls are words filed in the database; no cut-off is given here.

Assays:
[1] = target: hERG (KCNH2) (Homo sapiens, UniProt Q12809); assay: Binding affinity to human ERG assessed as inhibition of ligand binding at 10 uM relative to control
[2] = test system: HEK293; assay: Effect on cAMP levels in HEK293 cells at 0.1 nM to 10000 nM incubated for 15 mins by Glosensor cAMP assay; format: functional, cell-based; conditions: Homo sapiens, dose nM 0.1-10000, time […]
How it was run: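 HEK293 cells were transiently co-transfected with human GPR52 and the 22F Glosensor cAMP reporter. After 18 h they were seeded on poly-L-lysine, then equilibrated 2 h at room temperature in the dark in 1% Glosensor reagent/HBSS/20 mM HEPES. Cells were treated 15 min with a twelve-point series, and luminescence was read.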

[3] = AUC (0 to infinity) in Sprague-Dawley rat at 20 mg/kg, po mesured up to 24 hrs; format: ADME, organism-based; design: route oral, dose 20 mg/kg, time <=24; conditions: in vivo
How it was run: (§1)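 Male Sprague-Dawley rats (200–250 g, n = 3/group), dosed IV 10 mg/kg or PO 20 mg/kg in 10% DMSO/90% HP-β-CD. Jugular blood into K2EDTA at 0.08 (IV only), 0.25, 0.5, 1, 2, 4, 8, 24 h; plasma by centrifugation at 4 °C, stored −20 °C. Non-compartmental analysis; Cmax read from profile, AUC by linear trapezoidal rule extrapolated to infinity; mean ± SEM.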

[4] = AUC (0 to infinity) in Sprague-Dawley rat at 10 mg/kg, iv mesured up to 24 hrs; format: ADME, organism-based; design: route intravenous, dose 10 mg/kg, time <=24; conditions: in vivo; how it was run: as §1
[5] = Cmax in Sprague-Dawley rat at 20 mg/kg, po mesured up to 24 hrs; format: ADME, organism-based; design: route oral, dose 20 mg/kg, time <=24; conditions: in vivo; how it was run: as §1
[6] = Cmax in Sprague-Dawley rat at 10 mg/kg, iv mesured up to 24 hrs; format: ADME, organism-based; design: route intravenous, dose 10 mg/kg, time <=24; conditions: in vivo; how it was run: as §1
[7] = Clearance in Sprague-Dawley rat at 10 mg/kg, iv mesured up to 24 hrs; format: ADME, organism-based; conditions: in vivo; how it was run: as §1
[8] = Volume of distribution at steady state in Sprague-Dawley rat at 20 mg/kg, po mesured up to 24 hrs; format: ADME, organism-based; conditions: in vivo
[9] = Volume of distribution at steady state in Sprague-Dawley rat at 10 mg/kg, iv mesured up to 24 hrs; format: ADME, organism-based; conditions: in vivo
How it was run: (§2)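 Male Sprague Dawley rats, 200–250 g, n = 3 per group, were dosed at 10 mg/kg IV or 20 mg/kg PO in 10% DMSO/90% HP-β-CD. Jugular plasma was sampled from 0.08 (IV) or 0.25 (PO) to 24 h. Non-compartmental analysis gave t1/2 = 0.693/λ, AUC by linear trapezoid extrapolated to infinity, Vss after IV, and absolute F. Mean ± SEM.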

[10] = Oral bioavailability in Sprague-Dawley rat at 20 mg/kg mesured up to 24 hrs; format: ADME, organism-based; conditions: in vivo; how it was run: as §2
[11] = Drug level in Sprague-Dawley rat brain at 10 mg/kg, iv after 1 hr; format: ADME, organism-based; conditions: read-out: Drug uptake
How it was run: (§3)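 Male Sprague Dawley rats, 200–250 g, n = 3, were given a single 10 mg/kg IV dose in 10% DMSO/90% HP-β-CD vehicle. Brain and jugular-vein plasma (K₂EDTA, centrifuged at 4 °C) were collected 0.25 and 1 h post-dose and stored at −20 °C. Drug concentration was measured in each and the brain/plasma ratio derived. Values are mean ± SEM of biological triplicates.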

[12] = Drug level in Sprague-Dawley rat plasma at 10 mg/kg, iv after 1 hr; format: ADME, organism-based; how it was run: as §3
[13] = Ratio of drug level in brain to plasma of Sprague-Dawley rat at 10 mg/kg, iv after 1 hr; format: ADME, organism-based; how it was run: as §3
[14] = test system: Mus musculus; assay: Antipsychotic-like activity in C57/BL6 mouse assessed as reduction in amphetamine-evoked hyperactivity by measuring horizontal activity at 0.3 to 10 mg/kg, ip dosed 30 mins before amphetamine challenge and measured for 90 mins; format: functional, organism-based; conditions: dose mg/kg 0.3-10, time […]
How it was run: (§4)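 Naïve male C57/BL6 mice (24–31 g, ~60 days), handled and habituated to activity monitors beforehand; n = 12/dose (11 at 1 mg/kg after outlier exclusion). Vehicle or 0.3, 1, 3, 10 mg/kg IP, then automated horizontal activity monitored 30 min; amphetamine 3 mg/kg IP followed, with monitoring for 90 min. One-way ANOVA with Dunnett's comparisons vs vehicle; mean ± SEM; blinded dosing.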

[15] = test system: Mus musculus; assay: Antipsychotic-like activity in C57/BL6 mouse assessed as reduction in horizontal activity at 3 to 10 mg/kg, ip measured after 30 mins; format: functional, organism-based; conditions: dose mg/kg 3-10, time 30.0 min; how it was run: as §4
[16] = target: 5-hydroxytryptamine receptor 2C (Homo sapiens) (UniProt P28335); assay: Binding affinity to 5-HT2C (unknown origin) assessed as inhibition of ligand binding at 10 uM relative to control
Chain of 5-hydroxytryptamine receptor 2C (Homo sapiens) (P28335 whole entry): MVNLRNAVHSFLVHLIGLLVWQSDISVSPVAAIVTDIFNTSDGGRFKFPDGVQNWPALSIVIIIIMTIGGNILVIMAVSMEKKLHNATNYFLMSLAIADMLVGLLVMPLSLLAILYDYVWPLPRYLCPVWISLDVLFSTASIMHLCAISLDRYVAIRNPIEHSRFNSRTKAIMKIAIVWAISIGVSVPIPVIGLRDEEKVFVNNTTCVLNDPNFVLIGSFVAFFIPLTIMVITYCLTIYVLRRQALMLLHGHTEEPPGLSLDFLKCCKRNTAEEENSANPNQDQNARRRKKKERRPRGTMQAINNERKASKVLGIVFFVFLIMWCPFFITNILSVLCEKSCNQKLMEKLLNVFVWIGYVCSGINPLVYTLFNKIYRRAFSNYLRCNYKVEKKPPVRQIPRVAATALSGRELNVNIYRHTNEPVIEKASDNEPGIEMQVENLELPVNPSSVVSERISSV

[17] = organism: Homo sapiens; assay: Binding affinity to GABAA receptor (unknown origin) assessed as inhibition of ligand binding at 10 uM relative to control
[18] = target: 5-hydroxytryptamine receptor 1A (Homo sapiens, UniProt P08908); assay: Binding affinity to 5-HT1A (unknown origin) assessed as inhibition of ligand binding
Chain of 5-hydroxytryptamine receptor 1A (P08908 whole entry): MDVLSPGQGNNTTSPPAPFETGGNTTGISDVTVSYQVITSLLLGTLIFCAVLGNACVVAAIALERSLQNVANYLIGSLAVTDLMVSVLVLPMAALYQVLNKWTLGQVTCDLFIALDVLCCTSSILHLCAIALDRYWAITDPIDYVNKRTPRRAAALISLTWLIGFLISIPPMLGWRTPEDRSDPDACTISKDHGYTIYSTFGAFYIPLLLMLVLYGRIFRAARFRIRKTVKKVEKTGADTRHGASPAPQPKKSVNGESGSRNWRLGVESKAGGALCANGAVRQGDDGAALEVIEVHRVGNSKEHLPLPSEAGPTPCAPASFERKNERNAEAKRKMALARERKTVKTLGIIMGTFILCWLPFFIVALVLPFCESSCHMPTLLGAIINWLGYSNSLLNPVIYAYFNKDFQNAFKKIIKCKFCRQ

[19] = target: 5-hydroxytryptamine receptor 1B (Homo sapiens, UniProt P28222); assay: Binding affinity to 5-HT1B (unknown origin) assessed as inhibition of ligand binding
[20] = target: 5-hydroxytryptamine receptor 1D (Homo sapiens, UniProt P28221); assay: Binding affinity to 5-HT1D (unknown origin) assessed as inhibition of ligand binding
Chain of 5-hydroxytryptamine receptor 1D (P28221 whole entry): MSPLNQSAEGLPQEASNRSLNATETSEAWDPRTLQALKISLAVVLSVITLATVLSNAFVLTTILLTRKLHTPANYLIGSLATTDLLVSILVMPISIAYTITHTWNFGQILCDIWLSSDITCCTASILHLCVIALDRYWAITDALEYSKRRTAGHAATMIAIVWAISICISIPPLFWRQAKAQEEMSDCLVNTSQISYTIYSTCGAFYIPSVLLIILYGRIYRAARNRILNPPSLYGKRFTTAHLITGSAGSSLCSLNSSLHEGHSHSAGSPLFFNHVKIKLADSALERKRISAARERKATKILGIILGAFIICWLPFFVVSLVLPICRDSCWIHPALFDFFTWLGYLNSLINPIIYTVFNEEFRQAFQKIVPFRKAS

[21] = target: 5-hydroxytryptamine receptor 1E (Homo sapiens, UniProt P28566); assay: Binding affinity to 5-HT1E (unknown origin) assessed as inhibition of ligand binding
Chain of 5-hydroxytryptamine receptor 1E (P28566 whole entry): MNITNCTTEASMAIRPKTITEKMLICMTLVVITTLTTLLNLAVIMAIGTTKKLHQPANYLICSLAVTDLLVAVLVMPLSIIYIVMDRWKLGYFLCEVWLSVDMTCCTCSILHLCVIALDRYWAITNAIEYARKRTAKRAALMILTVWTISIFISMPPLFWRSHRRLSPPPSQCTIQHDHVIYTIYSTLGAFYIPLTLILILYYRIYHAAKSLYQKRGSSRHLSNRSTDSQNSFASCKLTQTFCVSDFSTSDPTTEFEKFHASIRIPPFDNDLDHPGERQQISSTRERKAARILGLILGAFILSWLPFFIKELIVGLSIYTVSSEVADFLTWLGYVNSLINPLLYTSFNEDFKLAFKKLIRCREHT

[22] = target: 5-hydroxytryptamine receptor 2A (Homo sapiens, UniProt P28223); assay: Binding affinity to 5-HT2A (unknown origin) assessed as inhibition of ligand binding
[23] = target: 5-hydroxytryptamine receptor 2B (Homo sapiens, UniProt P41595); assay: Binding affinity to 5-HT2B (unknown origin) assessed as inhibition of ligand binding
Chain of 5-hydroxytryptamine receptor 2B (P41595 whole entry): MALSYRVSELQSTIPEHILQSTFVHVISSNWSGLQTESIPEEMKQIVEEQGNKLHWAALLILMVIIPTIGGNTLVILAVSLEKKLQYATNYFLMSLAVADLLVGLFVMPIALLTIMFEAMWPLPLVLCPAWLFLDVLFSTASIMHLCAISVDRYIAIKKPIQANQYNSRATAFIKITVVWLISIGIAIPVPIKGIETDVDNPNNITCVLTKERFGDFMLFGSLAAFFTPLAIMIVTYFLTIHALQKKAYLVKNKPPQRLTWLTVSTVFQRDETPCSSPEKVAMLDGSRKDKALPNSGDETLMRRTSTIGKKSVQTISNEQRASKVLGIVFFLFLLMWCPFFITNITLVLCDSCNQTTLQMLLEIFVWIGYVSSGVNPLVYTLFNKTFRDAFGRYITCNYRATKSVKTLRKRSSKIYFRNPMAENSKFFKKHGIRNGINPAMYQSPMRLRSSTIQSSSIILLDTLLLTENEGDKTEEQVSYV

[24] = target: 5-hydroxytryptamine receptor 3A (Homo sapiens, UniProt P46098); assay: Binding affinity to 5-HT3 (unknown origin) assessed as inhibition of ligand binding
Chain of 5-hydroxytryptamine receptor 3A (P46098 whole entry): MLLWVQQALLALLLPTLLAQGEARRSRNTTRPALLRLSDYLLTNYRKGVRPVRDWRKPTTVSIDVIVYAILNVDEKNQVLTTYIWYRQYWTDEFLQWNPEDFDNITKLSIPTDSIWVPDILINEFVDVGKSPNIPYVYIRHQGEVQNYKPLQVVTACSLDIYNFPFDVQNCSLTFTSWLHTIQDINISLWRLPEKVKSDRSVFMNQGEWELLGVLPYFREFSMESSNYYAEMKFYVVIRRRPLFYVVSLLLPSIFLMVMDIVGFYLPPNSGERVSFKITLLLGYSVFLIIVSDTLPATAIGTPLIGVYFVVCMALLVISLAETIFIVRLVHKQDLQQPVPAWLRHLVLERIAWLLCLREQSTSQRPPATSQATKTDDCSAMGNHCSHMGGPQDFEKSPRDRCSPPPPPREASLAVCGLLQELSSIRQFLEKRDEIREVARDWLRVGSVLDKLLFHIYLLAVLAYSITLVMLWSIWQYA

[25] = target: 5-hydroxytryptamine receptor 5A (Homo sapiens, UniProt P47898); assay: Binding affinity to 5-HT5A (unknown origin) assessed as inhibition of ligand binding
[26] = target: 5-hydroxytryptamine receptor 6 (Homo sapiens, UniProt P50406); assay: Binding affinity to 5-HT6 (unknown origin) assessed as inhibition of ligand binding
[27] = target: 5-hydroxytryptamine receptor 7 (Homo sapiens, UniProt P34969); assay: Binding affinity to 5-HT7A (unknown origin) assessed as inhibition of ligand binding
[28] = target: Alpha-1A adrenergic receptor (Homo sapiens, UniProt P35348); assay: Binding affinity to alpha1A receptor (unknown origin) assessed as inhibition of ligand binding
[29] = target: Alpha-1B adrenergic receptor (Homo sapiens, UniProt P35368); assay: Binding affinity to alpha1B receptor (unknown origin) assessed as inhibition of ligand binding
[30] = target: Alpha-2A adrenergic receptor (Homo sapiens, UniProt P08913); assay: Binding affinity to alpha2A receptor (unknown origin) assessed as inhibition of ligand binding
[31] = target: Beta-1 adrenergic receptor (Homo sapiens, UniProt P08588); assay: Binding affinity to beta1 adrenergic receptor (unknown origin) assessed as inhibition of ligand binding
[32] = target: Beta-2 adrenergic receptor (Homo sapiens, UniProt P07550); assay: Binding affinity to beta2 adrenergic receptor (unknown origin) assessed as inhibition of ligand binding
Chain of Beta-2 adrenergic receptor (P07550 whole entry): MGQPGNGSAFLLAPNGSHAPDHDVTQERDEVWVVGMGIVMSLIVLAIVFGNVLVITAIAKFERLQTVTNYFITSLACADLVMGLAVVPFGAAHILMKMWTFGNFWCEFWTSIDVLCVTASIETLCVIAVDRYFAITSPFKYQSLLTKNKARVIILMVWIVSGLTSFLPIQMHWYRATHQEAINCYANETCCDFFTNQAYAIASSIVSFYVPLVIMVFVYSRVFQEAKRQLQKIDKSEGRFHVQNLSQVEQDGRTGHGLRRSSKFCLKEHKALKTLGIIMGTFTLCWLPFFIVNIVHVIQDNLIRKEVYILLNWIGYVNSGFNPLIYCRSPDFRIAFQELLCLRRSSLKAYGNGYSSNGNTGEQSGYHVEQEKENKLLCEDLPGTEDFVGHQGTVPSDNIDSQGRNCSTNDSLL

[33] = target: D(1A) dopamine receptor (Homo sapiens, UniProt P21728); assay: Binding affinity to DRD1 (unknown origin) assessed as inhibition of ligand binding
Chain of D(1A) dopamine receptor (P21728 whole entry): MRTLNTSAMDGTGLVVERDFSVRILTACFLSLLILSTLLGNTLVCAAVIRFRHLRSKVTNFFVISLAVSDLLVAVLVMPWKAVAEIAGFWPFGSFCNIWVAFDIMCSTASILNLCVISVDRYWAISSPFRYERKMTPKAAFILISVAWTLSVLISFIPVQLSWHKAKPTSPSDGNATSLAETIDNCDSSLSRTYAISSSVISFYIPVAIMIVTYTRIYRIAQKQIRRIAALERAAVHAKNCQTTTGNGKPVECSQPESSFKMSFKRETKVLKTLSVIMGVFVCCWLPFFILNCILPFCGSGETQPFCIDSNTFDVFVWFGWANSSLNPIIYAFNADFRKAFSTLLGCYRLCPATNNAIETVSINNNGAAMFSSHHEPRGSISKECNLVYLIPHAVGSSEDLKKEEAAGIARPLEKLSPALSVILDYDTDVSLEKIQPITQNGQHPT

[34] = target: D(2) dopamine receptor (Homo sapiens, UniProt P14416); assay: Binding affinity to DRD2 (unknown origin) assessed as inhibition of ligand binding
[35] = target: D(3) dopamine receptor (Homo sapiens, UniProt P35462); assay: Binding affinity to DRD3 (unknown origin) assessed as inhibition of ligand binding
[36] = target: D(4) dopamine receptor (Homo sapiens, UniProt P21917); assay: Binding affinity to DRD4 (unknown origin) assessed as inhibition of ligand binding
[37] = target: D(1B) dopamine receptor (Homo sapiens, UniProt P21918); assay: Binding affinity to DRD5 (unknown origin) assessed as inhibition of ligand binding
[38] = target: Sodium-dependent dopamine transporter (Homo sapiens, UniProt Q01959); assay: Binding affinity to DAT (unknown origin) assessed as inhibition of ligand binding
[39] = Binding affinity to GABAA receptor (unknown origin) assessed as inhibition of ligand binding; design: species or system Homo sapiens
[40] = target: Histamine H1 receptor (Homo sapiens, UniProt P35367); assay: Binding affinity to HRH1 (unknown origin) assessed as inhibition of ligand binding
Chain of Histamine H1 receptor (P35367 whole entry): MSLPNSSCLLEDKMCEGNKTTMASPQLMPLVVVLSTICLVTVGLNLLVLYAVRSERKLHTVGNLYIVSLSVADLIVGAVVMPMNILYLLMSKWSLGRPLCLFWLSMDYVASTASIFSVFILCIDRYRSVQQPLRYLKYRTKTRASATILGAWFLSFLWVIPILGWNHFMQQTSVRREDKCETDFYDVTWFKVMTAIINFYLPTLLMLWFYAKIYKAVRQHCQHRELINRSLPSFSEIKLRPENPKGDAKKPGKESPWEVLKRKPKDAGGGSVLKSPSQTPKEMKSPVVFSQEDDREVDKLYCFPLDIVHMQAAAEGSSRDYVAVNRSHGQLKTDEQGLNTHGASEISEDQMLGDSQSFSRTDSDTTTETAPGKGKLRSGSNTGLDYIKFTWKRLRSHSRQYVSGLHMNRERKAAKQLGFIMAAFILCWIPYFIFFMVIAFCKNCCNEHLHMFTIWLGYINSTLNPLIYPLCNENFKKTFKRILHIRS

[41] = target: Histamine H2 receptor (Homo sapiens, UniProt P25021); assay: Binding affinity to HRH2 (unknown origin) assessed as inhibition of ligand binding
Chain of Histamine H2 receptor (P25021 whole entry): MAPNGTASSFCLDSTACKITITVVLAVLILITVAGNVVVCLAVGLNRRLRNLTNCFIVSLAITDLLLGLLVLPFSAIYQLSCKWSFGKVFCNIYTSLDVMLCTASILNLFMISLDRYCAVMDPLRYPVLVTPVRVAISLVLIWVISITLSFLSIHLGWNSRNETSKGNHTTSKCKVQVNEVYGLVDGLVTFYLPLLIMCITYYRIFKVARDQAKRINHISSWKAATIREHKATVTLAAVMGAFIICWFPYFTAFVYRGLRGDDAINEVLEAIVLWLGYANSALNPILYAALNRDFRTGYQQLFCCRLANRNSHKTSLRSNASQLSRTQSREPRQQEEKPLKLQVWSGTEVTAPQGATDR

[42] = target: Kappa-type opioid receptor (Homo sapiens, UniProt P41145); assay: Binding affinity to KOR (unknown origin) assessed as inhibition of ligand binding
[43] = target: Muscarinic acetylcholine receptor M1 (Homo sapiens, UniProt P11229); assay: Binding affinity to M1 receptor (unknown origin) assessed as inhibition of ligand binding
[44] = target: Muscarinic acetylcholine receptor M2 (Homo sapiens, UniProt P08172); assay: Binding affinity to M2 receptor (unknown origin) assessed as inhibition of ligand binding
[45] = target: Muscarinic acetylcholine receptor M3 (Homo sapiens, UniProt P20309); assay: Binding affinity to M3 receptor (unknown origin) assessed as inhibition of ligand binding
[46] = target: Muscarinic acetylcholine receptor M4 (Homo sapiens, UniProt P08173); assay: Binding affinity to M4 receptor (unknown origin) assessed as inhibition of ligand binding
[47] = target: Muscarinic acetylcholine receptor M5 (Homo sapiens, UniProt P08912); assay: Binding affinity to M5 receptor (unknown origin) assessed as inhibition of ligand binding
Chain of Muscarinic acetylcholine receptor M5 (P08912 whole entry): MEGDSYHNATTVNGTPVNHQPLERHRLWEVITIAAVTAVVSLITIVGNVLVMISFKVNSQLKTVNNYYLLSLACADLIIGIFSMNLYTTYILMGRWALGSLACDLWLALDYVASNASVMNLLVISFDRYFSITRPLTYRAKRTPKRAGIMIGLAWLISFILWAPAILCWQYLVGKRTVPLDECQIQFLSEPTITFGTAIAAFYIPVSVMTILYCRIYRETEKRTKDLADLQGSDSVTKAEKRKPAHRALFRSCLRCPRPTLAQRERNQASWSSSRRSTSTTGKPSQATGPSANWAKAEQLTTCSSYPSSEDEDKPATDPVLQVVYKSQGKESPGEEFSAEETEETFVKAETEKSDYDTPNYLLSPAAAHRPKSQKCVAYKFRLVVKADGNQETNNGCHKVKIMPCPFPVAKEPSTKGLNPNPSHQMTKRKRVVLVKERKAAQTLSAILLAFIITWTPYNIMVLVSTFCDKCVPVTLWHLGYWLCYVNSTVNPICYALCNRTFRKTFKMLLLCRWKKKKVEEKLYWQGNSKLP

[48] = target: Mu-type opioid receptor (Homo sapiens, UniProt P35372); assay: Binding affinity to MOR (unknown origin) assessed as inhibition of ligand binding
[49] = target: Voltage-gated inwardly rectifying potassium channel KCNH2 (Homo sapiens, UniProt Q12809); assay: Binding affinity to human ERG assessed as inhibition of ligand binding

AUC [3]: 13749 ng·h/mL
AUC [4]: 9030 ng·h/mL
Cmax [5]: 3407 ng/mL
Cmax [6]: 6726 ng/mL
CL [7]: 18.3 mL/min/kg
Vdss [8]: 5.5 L/kg
Vdss [9]: 1.5 L/kg
bioavailability [10]: 76%
concentration at 1 h [11]: 1010 ng/g
concentration at 1 h [12]: 2590 ng/g
BPR [13]: 0.39
inhibition [16]: 52.6%
inhibition [17]: 5.98%
Ki [18]: Not Active
Ki [19]: Not Active
Ki [20]: Not Active
Ki [21]: Not Active
Ki [22]: Not Active
Ki [23]: Not Active
Ki [24]: Not Active
Ki [25]: Not Active
Ki [26]: Not Active
Ki [27]: Not Active
Ki [28]: Not Active
Ki [29]: Not Active
Ki [30]: Not Active
Ki [31]: Not Active
Ki [32]: Not Active
Ki [33]: Not Active
Ki [34]: Not Active
Ki [35]: Not Active
Ki [36]: Not Active
Ki [37]: Not Active
Ki [38]: Not Active
Ki [39]: Not Active
Ki [40]: Not Active
Ki [41]: Not Active
Ki [42]: Not Active
Ki [43]: Not Active
Ki [44]: Not Active
Ki [45]: Not Active
Ki [46]: Not Active
Ki [47]: Not Active
Ki [48]: Not Active
SMILES: O=C(NCCO)c1cccc2c1CCN2c1cc(Cc2cc(F)cc(C(F)(F)F)c2)ncn1
inhibition at 10 µM [1]: 11%
Activity [2]: inactive
Activity [14]: Dose-dependent effect
Activity [15]: Active
Ki [49]: Not Active
